What all share (type): cell-based
The species entered for assay [1] is Homo sapiens. As to the kind of experiment: Inhibition of Ca2+ ATPase activity in human red blood cells at 1600 uM by spectrophotometry. The method, boiled down:
(§1)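 Calmodulin-depleted membranes from human packed erythrocytes (2.5 mg/ml) were incubated for 1 h at 37° in 65 mM KCl, 20 mM K-HEPES, 5 mM MgCl2, 50 μM CaCl2 (50.4 μM free Ca2+), 0.1 μM calmodulin and 0.1 mM EGTA. Test agents in DMSO (2.5% final) were added before 2 mM ATP (pH 7.4). Released phosphate was read spectrometrically, Mg2+-ATPase activity was subtracted, and assays were run in duplicate.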

Assay [2] is filed under the species Homo sapiens. Put plainly: Inhibition of Mg2+ ATPase activity in human red blood cells at 100 uM by spectrophotometry. The method, boiled down:
(§2)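 Mg2+-ATPase was assayed with calmodulin-depleted human erythrocyte membranes (2.5 mg/ml) at 37° for 1 h, without added CaCl2, in 65 mM KCl, 20 mM K-HEPES, 5 mM MgCl2, 0.1 μM calmodulin and 0.1 mM EGTA. Compounds in DMSO (2.5% final) were added before starting with 2 mM ATP (pH 7.4). Liberated phosphate was measured spectrometrically, in duplicate.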

The species named for assay [3] is Homo sapiens. As to the kind of experiment: Inhibition of Ca2+ ATPase activity in human red blood cells at 200 uM by spectrophotometry. The method, boiled down:
as §1

The species named for assay [4] is Homo sapiens. As to the kind of experiment: Inhibition of Ca2+ ATPase activity in human red blood cells at 100 uM by spectrophotometry. The method in brief: as §1
The species entered for assay [5] is Homo sapiens. As to the kind of experiment: Inhibition of Ca2+ ATPase activity in human red blood cells at 25 uM by spectrophotometry. The method, boiled down: as §1
Assay [6] is filed under the species Homo sapiens. Put plainly: Inhibition of Mg2+ ATPase activity in human red blood cells at 25 uM by spectrophotometry. The method in brief:
as §2

The species named for assay [7] is Homo sapiens. Put plainly: Inhibition of Mg2+ ATPase activity in human red blood cells at 50 uM by spectrophotometry. The method in brief: as §2
Assay [8] is filed under the species Homo sapiens. Put plainly: Inhibition of Ca2+ ATPase activity in human red blood cells at 50 uM by spectrophotometry. The method, boiled down: as §1
Assay [9] is filed under the species Homo sapiens. As to the kind of experiment: Inhibition of Mg2+ ATPase activity in human red blood cells at 200 uM by spectrophotometry. The method in brief:
as §2

Assay [10] is filed under the species Homo sapiens. As to the kind of experiment: Inhibition of Mg2+ ATPase activity in human red blood cells at 400 uM by spectrophotometry. The method in brief:
as §2

The species named for assay [11] is Homo sapiens. Put plainly: Inhibition of Ca2+ ATPase activity in human red blood cells at 400 uM by spectrophotometry. The method in brief: as §1
Assay [12] is filed under the species Homo sapiens. Put plainly: Inhibition of Mg2+ ATPase activity in human red blood cells at 1600 uM by spectrophotometry. The method, boiled down: as §2
Assay [13] in a line: Inhibition of Ca2+ ATPase activity in human red blood cells by spectrophotometry. The method, boiled down: as §1
Assay [14] is filed under the species Homo sapiens. As to the kind of experiment: Inhibition of Ca2+ ATPase activity in human red blood cells at 800 uM by spectrophotometry. The method, boiled down: as §1
For assay [15], the species on record is Homo sapiens. Put plainly: Inhibition of Mg2+ ATPase activity in human red blood cells at 800 uM by spectrophotometry. The method, boiled down:
as §2

Calls of active or inactive are those of the source. The rule behind the calls is not given here.

The record followed here is ChEMBL document CHEMBL1148092, “Novel Ca(2+)-ATPase inhibitors from the dried root tubers of Polygonum Multiflorum” (J Nat Prod, 1994).

With `O=C(O)c1cc(O)c2c(c1)C(=O)c1cccc(O)c1C2=O`, the result in the assay listed under Homo sapiens [1] was inactive.
As to `OC[C@H]1O[C@@H](Oc2cc(O)cc(O)c2/C=C/c2ccc(O)cc2)[C@H](O)[C@@H](O)[C@@H]1O`, the outcome in the assay listed under Homo sapiens [2], in the assay filed under Homo sapiens [3], in the assay listed under Homo sapiens [4], in the assay listed under Homo sapiens [5], in the assay filed under Homo sapiens [6] and in the assay listed under Homo sapiens [7] was inactive. In addition, the outcome in the assay listed under Homo sapiens [8] and in the assay filed under Homo sapiens [9] was inactive.
The inhibition is how much of the control response was suppressed. A higher inhibition goes with a strong effect. For orientation: IC50 means the concentration needed to halve the response being measured. A higher IC50 goes with weaker potency in that assay. Take `OC[C@H]1O[C@@H](Oc2c(O)cc(O)cc2/C=C/c2ccc(O)cc2)[C@H](O)[C@@H](O)[C@@H]1O`: the inhibition in the assay listed under Homo sapiens [10] was found to be 56%; in the assay filed under Homo sapiens [2], 28%; in the assay filed under Homo sapiens [3], 44%; in the assay listed under Homo sapiens [11] it was 70%; in the assay listed under Homo sapiens [12] it was 75%; in the assay filed under Homo sapiens [4], 15%. For the same compound, the inhibition was 8% in the assay filed under Homo sapiens [5]; 95% in the assay listed under Homo sapiens [14]; 62% in the assay filed under Homo sapiens [15]; 14% in the assay filed under Homo sapiens [6]; 98% in the assay filed under Homo sapiens [1]; 25% in the assay filed under Homo sapiens [7]. Besides, the values for the inhibition in the assay filed under Homo sapiens [8] and in the assay filed under Homo sapiens [9] were 8% and 41%, respectively. In assay [13], this compound gave a concentration for half-maximal inhibition (IC50) of 240 µM.
In the case of `COc1ccc(/C=C/c2cc(O)cc(O[C@@H]3O[C@H](CO)[C@@H](O)[C@H](O)[C@H]3O)c2)cc1O`, the result in the assay filed under Homo sapiens [1] was inactive.
Consider `Cc1cc(O)c2c(c1)C(=O)c1cccc(O)c1C2=O`, for which the result in the assay listed under Homo sapiens [1] was inactive.
The same measure, in the same setting: the result for `Cc1cc(O)c2c(c1)C(=O)c1cc(O)cc(O)c1C2=O` reads “inactive”.
With `CCC/C=C1/OC(=O)C2=C1CC[C@H](O)[C@@H]2O` (relative stereo), the inhibition in the assay filed under Homo sapiens [10] is 67%; in the assay listed under Homo sapiens [2], 36%; in the assay listed under Homo sapiens [3], 62%; in the assay filed under Homo sapiens [11], 79%; in the assay listed under Homo sapiens [4] it was 27%; in the assay listed under Homo sapiens [5], 0%. The inhibition in the assay filed under Homo sapiens [14] is 90%; in the assay listed under Homo sapiens [15] it was 85%; in the assay listed under Homo sapiens [6], 0%; in the assay listed under Homo sapiens [7] it was 17%; in the assay listed under Homo sapiens [8], 0%; in the assay listed under Homo sapiens [9], 52%. Moreover, the IC50 in assay [13] was 160 µM.
Take `CCC/C=C1/OC(=O)C2=C1CC[C@H](O)[C@H]2O` (relative stereo): the inhibition in the assay listed under Homo sapiens [2] was found to be 32%; in the assay listed under Homo sapiens [3], 36%; in the assay filed under Homo sapiens [11], 72%; in the assay listed under Homo sapiens [12], 82%; in the assay listed under Homo sapiens [4], 8%; in the assay listed under Homo sapiens [5], 0%. Further, the inhibition amounted to 87% in the assay filed under Homo sapiens [14]; 71% in the assay listed under Homo sapiens [15]; 21% in the assay filed under Homo sapiens [6]; 94% in the assay listed under Homo sapiens [1]; 13% in the assay listed under Homo sapiens [7]; 3% in the assay listed under Homo sapiens [8]. The compound further showed an inhibition in the assay listed under Homo sapiens [9] of 32%. Further, the IC50 in [13] stood at 260 µM.
